≈ marks a conversion by molar mass, not a printed value. Bridge positions count the residues as written; N and C are the ends. Peptide text beside a SMILES is read from it.
Test system: Candida albicans
Assay: Antifungal activity against Candida albicans ATCC 2002 treated with water after 16 hrs by broth dilution method
Assay type: functional
Conditions: ATCC 2002, 16 h
Outline: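 Salt sensitivity of the MIC. Peptide was tested in water, NaCl, CaCl2, MgCl2 or PBS (Na2HPO4-NaH2PO4, pH 7.4), with every salt at 150 mM. Values are means of three independent experiments, each run in duplicate.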

Structure (SMILES): CC[C@H](C)[C@H](NC(=O)[C@H](Cc1cnc[nH]1)NC(=O)[C@H](CO)NC(=O)[C@@H](NC(=O)[C@@H](NC(=O)[C@@H](NC(=O)[C@@H](NC(=O)[C@H](CCCNC(=N)N)NC(=O)[C@H](CC(C)C)NC(=O)[C@H](CCCCN)NC(=O)[C@H](CCC(=O)O)NC(=O)[C@H](CCCCN)NC(=O)[C@H](CC(C)C)NC(=O)[C@H](CCCCN)NC(=O)[C@@H]1CSSC[C@H](NC(=O)[C@H](CCCCN)NC(=O)[C@@H](N)CCCNC(=N)N)C(=O)N[C@@H](CC(N)=O)C(=O)N[C@@H](Cc2ccccc2)C(=O)N[C@@H](CC(C)C)C(=O)N1)[C@@H](C)O)C(C)C)[C@@H](C)CC)[C@@H](C)O)C(=O)N[C@@H](CC(=O)O)C(=O)N[C@@H](CCCCN)C(=O)N[C@H](C(=O)N[C@@H](CC(C)C)C(=O)N[C@@H](CCCNC(=N)N)C(=O)N1CCC[C@H]1C(=O)N[C@@H](CCC(N)=O)C(=O)NCC(=O)O)C(C)C (H-RKCNFLCKLKEKLRTVITSHIDKVLRPQG-OH; disulfide 3-7)
- MIC: 4.69 µg/mL (≈ 1.37 µM)
